PKA-R1A activ: activates the PKA-R1A holoenzyme complex; PKA-R1A dissociation, Cy5-IP20 fluorescence polarization; scaled: DMSO 0%, 113 µM cGMP 100%; activation, % at 11.4 µM; AID 504707; P00514+P68181; hit rate 0.083% among 340,000;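 active means percent activation above the mean of all tested compounds plus 3 SD, cut at about 19% in these data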;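 further: higher means more PKAc released from R1A so a rise in polarization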
Rev-erbA mod: modulators of human Rev-erb alpha DNA binding; AID 1259318; activity, % at 10 µM; Rev-erbα–FITC-DNA binding, fluorescence polarization, 90 min; P20393; hit rate 0.79% among 370,000;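 active means activity above about 14%, limit read from the data; passing the limit was not always enough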;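 further: 0% = DMSO wells with 35 nM protein and 100% = DMSO wells with 750 nM protein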
NR2E3 ag-1: activates human NR2E3 receptor; CHO-S Gal4-NCOR/VP16-NR2E3 two-hybrid, luciferase; Q9Y5X4; hit rate 0.35% among 360,000; inhibition of corepressor binding, % at 3.98 µM;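 active means inhibition above the mean of all tested compounds plus 3 SD, cut at about 70% in these data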;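 further: 0% = DMSO with NR2E3 transfected cells and 100% = cells lacking NR2E3 construct; higher means lower luciferase signal from less NR2E3 corepressor binding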
PKA-R2B activ: PKA-R2B complex activation; PKA-R2B holoenzyme dissociation, Cy5-IP20 fluorescence polarization; R2B truncated from residue 108, S112A mutant; 0% DMSO only, 100% 113 µM cGMP; activation, % at 11.4 µM; hit rate 0.079% among 340,000; AID 504700;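 active means activation above a cutoff set at the mean over all compounds plus 3 SD, cut at about 18% in these data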;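 further: higher means more holoenzyme dissociation and a rise in polarization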
Target sequence (P31323 whole entry, looked up, other chains not shown, the tested form may be a part): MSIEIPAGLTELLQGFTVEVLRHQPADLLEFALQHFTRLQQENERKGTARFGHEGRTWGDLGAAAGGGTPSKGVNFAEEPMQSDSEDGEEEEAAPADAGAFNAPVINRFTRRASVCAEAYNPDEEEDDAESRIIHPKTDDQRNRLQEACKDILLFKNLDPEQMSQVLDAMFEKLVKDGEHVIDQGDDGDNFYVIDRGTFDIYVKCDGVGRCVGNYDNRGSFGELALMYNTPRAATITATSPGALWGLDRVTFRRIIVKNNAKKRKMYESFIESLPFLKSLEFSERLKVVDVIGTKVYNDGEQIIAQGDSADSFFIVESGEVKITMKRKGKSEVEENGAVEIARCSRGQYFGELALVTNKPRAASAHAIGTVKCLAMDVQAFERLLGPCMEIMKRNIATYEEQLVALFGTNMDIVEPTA
PG9 binder: binds the HIV-1 gp120 antibody PG9; TR-FRET gp120-PG9 antibody binding; hit rate 0.43% among 360,000; inhibition, % at 6.7 µM; in the data active means inhibition above about 8.5%
NR2E3 ag-2: agonists of human nuclear receptor NR2E3 | Q9Y5X4 | GST-NR2E3/biotin-RetCOR TR-FRET, 1536-well | inhibition of corepressor binding, % at 4.78 µM | hit rate 0.12% among 320,000 | AID 2300;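 active means percent inhibition above the cutoff of mean plus 3 SD of all tested compounds, set per screening campaign, cut at about 20% in these data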;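 further: 0% = DMSO wells and 100% = biotin wells as full block of FRET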
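Assay system: NR2E3–RetCOR corepressor complex. Quantity: 1.35 nM GST-NR2E3. Buffer or medium: pH 7.5 Tris-based buffer. Reagent: biotinylated RetCOR corepressor at 7 nM final. Schedule: 5 h at 4 °C. Detection: TR-FRET, emission read at 617 and 671 nm. Replicates: one well per compound, singlicate testing.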
NR2E3 ag confirm: confirmation of human NR2E3 agonists | CHO-S mammalian two-hybrid NR2E3-NCOR, luciferase luminescence | inhibition, % at 3.98 µM | AID 624378 | shares compounds with NR2E3 ag-1 | hit rate 51% among 2,300;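 active means average inhibition above a cutoff equal to the mean inhibition of all tested compounds plus one SD, cut at about 70% in these data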;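 further: 0% = DMSO in NR2E3 cells and 100% = DMSO in cells lacking NR2E3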
GAL4-VP16 luc: GAL4-VP16 reporter inhibition in NR2E3 agonist counterscreen | shares compounds with NR2E3 ag-1 | CHO-S GAL4-VP16 luciferase reporter, luminescence | inhibition, % at 3.98 µM | hit rate 29% among 2,300 | AID 624379;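 active means mean inhibition above a cutoff equal to the average over all tested compounds plus one standard deviation, cut at about 70% in these data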;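 further: luciferase from a UAS reporter driven by GAL4-VP16 transactivation; 0% = DMSO with VP16-transfected cells and 100% = DMSO with cells lacking VP16; higher means less reporter light so more repression of VP16 activity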
PG9 bind confirm: confirmation of small molecules binding HIV-1 gp120 antibody PG9 | shares compounds with PG9 binder | hit rate 90% among 1,500 | TR-FRET PG9 antibody binding, biochemical | inhibition, % at 6.7 µM; in the data active means inhibition above about 9%
PGV04 counter: PGV04 control antibody binding, counter-screen | AID 651604 | hit rate 95% among 1,500 | TR-FRET PGV04 antibody-gp120 binding, biochemical | inhibition, % at 6.7 µM | shares compounds with PG9 binder; in the data active means inhibition above about 9.5%
NR1D1 mod conf: confirmation of modulators of human Rev-erb alpha DNA binding; shares compounds with Rev-erbA mod; Rev-erb alpha FITC-DNA binding, fluorescence polarization, 90 min; activation, % at 25 µM; hit rate 61% among 3,000; AID 1259319;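 active means activation at or above a set limit, or at least 3 SD above the negative control mean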;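 further: 0% = 35 nM protein with DMSO and 100% = 750 nM protein high control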
RORg DNA counter: RORgamma DNA-binding activity, dose-response counter-screen; shares compounds with Rev-erbA mod; purified RORgamma protein-FITC-DNA binding, fluorescence polarization; IC50, µM; hit rate 8% among 910;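 active means Compounds whose fitted half-maximal concentration for disrupting protein-DNA binding is below 10 micromolar; the record names Rev-erb in its text, so the target is in doubt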
The depositor's hits bear a star. A selection: hits, their analogues and other compounds. The true share with any hit is near 1.6%.

Results for COc1ccc(CCNC(=O)CSc2nc3sc(C(=O)O)c(C)c3c(=O)[nH]2)cc1OC ?
PKA-R1A activ: 8.3; Rev-erbA mod: -3.5; NR2E3 ag-1: -27.4; PKA-R2B activ: 3.0; PG9 binder: -2.7; NR2E3 ag-2: 6.2

Results for COc1ccc(CNC(=O)c2cccc3c(-c4cccc(C(N)=O)c4)coc23)cc1OC ?
Rev-erbA mod: 1.7; NR2E3 ag-1: 52.9; PG9 binder: 0.2; NR2E3 ag confirm: 64.3; GAL4-VP16 luc: 57.0

How did CC1OC2CC(=O)OC2C2=C1C(=O)c1c(O)cccc1C2=O (configuration not stated) do in these assays?
Rev-erbA mod: -13.8; NR2E3 ag-1: 101.4*; PG9 binder: 15.1*; NR2E3 ag confirm: 97.7*; GAL4-VP16 luc: 97.5*; PG9 bind confirm: 14.3*; PGV04 counter: 17.2*

How did COC(=O)[C@H](CC(C)C)N1Cc2nnn(Cc3ccc(C)cc3)c2-c2cc(F)ccc2S1(=O)=O do in these assays?
Rev-erbA mod: 3.0

Results for O=C(OCCN1C(=O)c2cccc3c(N4CCOCC4)ccc(c23)C1=O)c1ccccc1Cl ?
PKA-R1A activ: -10.8; Rev-erbA mod: 40.3*; NR2E3 ag-1: 51.8; PKA-R2B activ: 4.0; PG9 binder: -0.5; NR2E3 ag-2: 4.0; NR2E3 ag confirm: 92.6*; GAL4-VP16 luc: 91.6*; NR1D1 mod conf: 56.3*; RORg DNA counter: >40

How did Cc1cc(C)cc(NC(=O)CCc2nc3sc4c(c3c(=O)[nH]2)CCCC4)c1 do in these assays?
PKA-R1A activ: -11.6; Rev-erbA mod: 29.5*; NR2E3 ag-1: 83.9*; PKA-R2B activ: -0.1; PG9 binder: 10.9*; NR2E3 ag-2: 1.1; NR2E3 ag confirm: 96.2*; GAL4-VP16 luc: 16.1; PG9 bind confirm: 16.8*; PGV04 counter: 23.2*; NR1D1 mod conf: 7.6

How did CCN1/C(=C/C=C/c2oc3ccc(-c4ccccc4)cc3[n+]2CC)Oc2ccc(-c3ccccc3)cc21 do in these assays?
PKA-R1A activ: 12.8; Rev-erbA mod: 139.4*; NR2E3 ag-1: 80.1*; PKA-R2B activ: 2.7; PG9 binder: 0.1; NR2E3 ag-2: -0.6; NR2E3 ag confirm: 100.1*; GAL4-VP16 luc: 92.5*; NR1D1 mod conf: 134.7*; RORg DNA counter: inactive

What do the screens show for `Cc1nn(C)c(C)c1/C=C/C(=O)O`?
PKA-R1A activ: -3.3; Rev-erbA mod: -1.7; NR2E3 ag-1: 9.2; PKA-R2B activ: -6.4; PG9 binder: -0.8; NR2E3 ag-2: -4.4

How did Cc1cccc(C(=O)Nc2nc3ncccn3c2-c2ccc(F)c(F)c2)c1 do in these assays?
Rev-erbA mod: -3.4

Results for N#CCC[C@H]1CC[C@]2(CCCN(C(=O)c3ccccc3)C2)O1 ?
Rev-erbA mod: 0.6

What do the screens show for `COc1ccccc1C(=O)Nc1nc2ccccc2s1`?
PKA-R1A activ: -1.7; Rev-erbA mod: 33.5*; NR2E3 ag-1: 66.4; PKA-R2B activ: -15.8; PG9 binder: -0.2; NR2E3 ag-2: 1.2; NR2E3 ag confirm: 65.3; GAL4-VP16 luc: 52.2; NR1D1 mod conf: 40.5*; RORg DNA counter: >40

What do the screens show for `COc1ccccc1-c1nnc(Nc2nc3c(OC)cccc3s2)o1`?
PKA-R1A activ: 7.0; Rev-erbA mod: 47.0*; NR2E3 ag-1: 73.9*; PKA-R2B activ: -8.8; PG9 binder: 10.7*; NR2E3 ag-2: 18.5; NR2E3 ag confirm: 21.9; GAL4-VP16 luc: -34.9; PG9 bind confirm: 22.6*; PGV04 counter: 25.6*; NR1D1 mod conf: 78.0*

What do the screens show for `COc1ccc(-c2nsc3c(N4CCCCC4)ncnc23)cc1`?
PKA-R1A activ: -15.2; Rev-erbA mod: 20.4*; NR2E3 ag-1: 56.9; PKA-R2B activ: 2.0; PG9 binder: 2.6; NR2E3 ag-2: -5.9; NR2E3 ag confirm: 16.5; GAL4-VP16 luc: -13.4; NR1D1 mod conf: 0.9

How did CCN1/C(=C/c2ccc3cc(C)ccc3[n+]2CC)Sc2ccccc21 do in these assays?
PKA-R1A activ: -5.3; Rev-erbA mod: 111.1*; NR2E3 ag-1: 90.6*; PKA-R2B activ: 2.6; PG9 binder: -15.9; NR2E3 ag-2: -24.8; NR2E3 ag confirm: 99.2*; GAL4-VP16 luc: 88.9*; NR1D1 mod conf: 101.4*; RORg DNA counter: >40

What do the screens show for `CCOc1ncccc1C(=O)Nc1ccc2c(C)cc(=O)oc2c1`?
PKA-R1A activ: 6.3; Rev-erbA mod: -1.5; NR2E3 ag-1: -21.4; PKA-R2B activ: 10.5; PG9 binder: -1.9; NR2E3 ag-2: -0.6

How did CCN1/C(=C/c2ccc3cc(C)ccc3[n+]2CC)Sc2cc(C)c(C)cc21 do in these assays?
PKA-R1A activ: 0.3; Rev-erbA mod: 20.2*; NR2E3 ag-1: 90.5*; PKA-R2B activ: -8.2; PG9 binder: -9.2; NR2E3 ag confirm: 99.3*; GAL4-VP16 luc: 87.3*; NR1D1 mod conf: 22.0*

Results for Oc1ccccc1N=Nc1nc(-c2ccccc2)c(-c2ccccc2)[nH]1 ?
PKA-R1A activ: 0.9; Rev-erbA mod: 25.1*; NR2E3 ag-1: 81.5*; PKA-R2B activ: 5.1; PG9 binder: -19.8; NR2E3 ag-2: 3.7; NR2E3 ag confirm: 68.2; GAL4-VP16 luc: 42.6; NR1D1 mod conf: 33.4*; RORg DNA counter: >40

Results for Cc1ccc(Nc2nc(NCc3cccs3)nc3ccsc23)c(C)c1 ?
Rev-erbA mod: 10.1; NR2E3 ag-1: 35.4; PG9 binder: -1.9

Results for CCN(CC(=O)NCc1ccc(Cl)cc1)C(=O)c1ccc2cc(OC)ccc2c1 ?
PKA-R1A activ: -1.5; Rev-erbA mod: 105.4*; NR2E3 ag-1: 51.0; PKA-R2B activ: -9.6; PG9 binder: 1.3; NR2E3 ag-2: 8.2; NR2E3 ag confirm: 28.2; GAL4-VP16 luc: 61.3; NR1D1 mod conf: 102.3*; RORg DNA counter: >40

Screening data from PubChem BioAssay.
